# Activity calls are given as the source filed them. The rule behind the calls is not given here.
# Key:
# [1] = molecular target: T1, Indoleamine 2,3-dioxygenase 1 (Homo sapiens, UniProt P14902); details: at 1 mM
# Target sequence in this assay (P14902 whole entry, looked up): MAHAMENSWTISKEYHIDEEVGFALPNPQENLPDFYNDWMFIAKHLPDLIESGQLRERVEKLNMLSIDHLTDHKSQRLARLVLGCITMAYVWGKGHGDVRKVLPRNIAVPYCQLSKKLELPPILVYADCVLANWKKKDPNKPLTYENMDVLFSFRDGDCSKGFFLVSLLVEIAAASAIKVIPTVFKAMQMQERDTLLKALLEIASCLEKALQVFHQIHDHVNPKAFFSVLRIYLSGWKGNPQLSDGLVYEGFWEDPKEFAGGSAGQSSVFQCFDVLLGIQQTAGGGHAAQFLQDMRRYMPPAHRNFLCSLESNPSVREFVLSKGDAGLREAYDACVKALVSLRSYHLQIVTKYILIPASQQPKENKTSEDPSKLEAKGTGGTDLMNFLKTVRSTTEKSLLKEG
# [2] = molecular target: T1, Indoleamine 2,3-dioxygenase 1; experiment: Inhibition of human recombinant N-terminal His-tagged IDO1 (Ala2 to Gly403) overexpressed in Escherichia coli BL21 at pH 6.5 after 60 mins by HPLC analysis
# Target sequence in this assay (P14902 whole entry): as the sequence (P14902 whole entry, looked up) above
# [3] = molecular target: T1, Indoleamine 2,3-dioxygenase 1; experiment: Inhibition of human IDO1 transfected in HEK293 clone 6 cells by HPLC analysis; format: cell-based
# Target sequence in this assay (P14902 whole entry, looked up): as above
# HepG2 = experiment: Cytotoxicity against human HepG2 cells after 24 hrs by MTS-PMS assay; format: functional; details: HepG2, 24 h, read-out: LD50 (the source's name)
# Outline: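 Hep G2 cells (2 × 10⁴ per well) in IMDM with 10% FCS exposed to compound titrated 0.001–100 μM for 24 h at 37 °C; living cells counted by MTS/PMS assay; LD₅₀ reported as mean of at least two independent assays with standard deviation.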
# [4] = molecular target: Tryptophan 2,3-dioxygenase (Homo sapiens, UniProt P48775); experiment: Inhibition of human TDO transfected in mouse P815B clone 19 cells by HPLC analysis; format: cell-based
# Chain of Tryptophan 2,3-dioxygenase (Homo sapiens, UniProt P48775) (P48775 whole entry): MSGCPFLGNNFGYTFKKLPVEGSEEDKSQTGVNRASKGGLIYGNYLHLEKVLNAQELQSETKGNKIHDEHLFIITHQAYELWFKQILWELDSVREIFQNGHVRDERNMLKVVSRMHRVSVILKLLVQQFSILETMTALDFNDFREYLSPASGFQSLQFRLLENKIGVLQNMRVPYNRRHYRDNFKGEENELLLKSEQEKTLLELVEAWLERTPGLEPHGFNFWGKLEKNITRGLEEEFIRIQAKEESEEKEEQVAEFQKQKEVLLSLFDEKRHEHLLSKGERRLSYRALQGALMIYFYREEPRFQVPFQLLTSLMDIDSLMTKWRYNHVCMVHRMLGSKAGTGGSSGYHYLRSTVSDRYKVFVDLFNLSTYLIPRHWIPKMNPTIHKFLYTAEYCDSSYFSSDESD
# [5] = molecular target: Tryptophan 2,3-dioxygenase (Mus musculus, UniProt P48776); experiment: Inhibition of mouse TDO in P815 clone 12 cells by HPLC analysis; format: cell-based
# Chain of Tryptophan 2,3-dioxygenase (Mus musculus, UniProt P48776) (P48776 whole entry): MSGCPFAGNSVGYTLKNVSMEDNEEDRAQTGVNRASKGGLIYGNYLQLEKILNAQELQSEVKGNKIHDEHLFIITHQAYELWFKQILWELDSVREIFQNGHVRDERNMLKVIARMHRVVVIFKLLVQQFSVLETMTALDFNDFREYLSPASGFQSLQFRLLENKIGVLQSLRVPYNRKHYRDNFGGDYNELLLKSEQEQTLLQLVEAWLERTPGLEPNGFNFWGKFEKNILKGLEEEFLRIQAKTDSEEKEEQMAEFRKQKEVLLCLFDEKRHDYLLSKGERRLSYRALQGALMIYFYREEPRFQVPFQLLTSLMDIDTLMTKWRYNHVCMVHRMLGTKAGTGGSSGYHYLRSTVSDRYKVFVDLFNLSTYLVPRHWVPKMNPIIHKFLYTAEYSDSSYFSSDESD
# [6] = molecular target: T1, Indoleamine 2,3-dioxygenase 1; experiment: Inhibition of human IDO1 transfected in mouse P815B clone-6 cells by HPLC analysis; format: cell-based
# Target sequence in this assay (P14902 whole entry): as the sequence (P14902 whole entry, looked up) above
# [7] = molecular target: Indoleamine 2,3-dioxygenase 1 (Mus musculus, UniProt P28776); experiment: Inhibition of mouse IDO1 in P815 clone 6 cells by HPLC analysis; format: cell-based
# Chain of Indoleamine 2,3-dioxygenase 1 (Mus musculus, UniProt P28776) (P28776 whole entry): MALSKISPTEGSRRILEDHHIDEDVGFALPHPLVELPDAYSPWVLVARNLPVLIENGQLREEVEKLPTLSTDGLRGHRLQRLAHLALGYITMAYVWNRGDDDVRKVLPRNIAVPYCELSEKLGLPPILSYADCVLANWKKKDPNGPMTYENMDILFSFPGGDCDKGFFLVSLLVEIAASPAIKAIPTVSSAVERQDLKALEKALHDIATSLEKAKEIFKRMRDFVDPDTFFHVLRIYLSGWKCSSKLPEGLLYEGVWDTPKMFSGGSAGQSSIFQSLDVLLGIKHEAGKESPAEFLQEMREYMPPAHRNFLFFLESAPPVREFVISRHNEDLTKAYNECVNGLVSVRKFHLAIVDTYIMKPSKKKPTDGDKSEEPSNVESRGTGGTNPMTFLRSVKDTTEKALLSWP
# Outline: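 Murine mastocytoma P815 stably transfected cells were used: P815-mIDO1 clone 6 for mouse IDO1 and P815B-hIDO1 clone 6 for human IDO1. Cells with inhibitor were incubated at 37 °C until under 50% of tryptophan was consumed, as tracked in control wells by pDMAB absorbance at 480 nm. Supernatant was TCA-precipitated, and tryptophan and kynurenine were quantified by C18 HPLC. Values are the mean of ≥2 independent assays.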
# physchem = details: pH 2
SMILES,inhibition [1],IC50 [2] [µM],inhibition [3],CC50 (HepG2) [µM],IC50 [4] [µM],IC50 [5] [µM],IC50 [7] [µM],other results
COc1ccccc1-c1cnnn1-c1ccccc1,inactive,–,–,–,–,–,–,–
Cc1ccc(-c2c[nH]nn2)cc1,–,1000,–,–,–,–,–,–
Cc1c(Cl)cccc1-c1c[nH]nn1,–,72,–,–,–,–,–,–
FC(F)(F)c1cc(-c2c[nH]nn2)ccn1,–,15,Active,> 100,> 100,> 100,0.34,IC50 [6]: 56 µM
Brc1cccc(-c2c[nH]nn2)c1,–,2,Active,> 100,> 100,> 100,0.023,IC50 [6]: 0.94 µM
CCn1ncc(-c2ccccc2)n1,inactive,–,–,–,–,–,–,–
Cc1cccc(N)c1-c1c[nH]nn1,–,1200,–,–,–,–,–,–
Oc1ccc(Cl)cc1-c1c[nH]nn1,–,–,Active,> 100,> 100,> 100,0.002,–
Cc1cccc(-c2cnnn2-c2ccccc2)c1,inactive,–,–,–,–,–,–,–
FC(F)(F)c1ccc(-c2c[nH]nn2)cc1,–,2300,–,–,–,–,–,–
Fc1ccccc1-c1c[nH]nn1,–,80,Active,> 100,> 100,> 100,0.63,IC50 [6]: 70 µM
Cn1ncc(-c2ccccc2)n1,inactive,–,–,–,–,–,–,–
Fc1ccc(-c2c[nH]nn2)cc1,–,190,–,–,> 100,> 100,2.1,IC50 [6]: > 100 µM
Clc1ccccc1-c1cnn[nH]1,–,–,Active,> 100,–,–,–,–
Clc1ccccc1-c1c[nH]nn1,–,32,–,–,> 100,> 100,1.5,IC50 [6]: > 100 µM; pKa (physchem): 8.5
Cn1cc(-c2cccc(Cl)c2)nn1,inactive,–,–,–,–,–,–,–
Fc1ccc2c(/C=C/c3nnn[nH]3)c[nH]c2c1,–,–,Active,> 100,–,17,> 100,–
CCc1ccccc1-c1c[nH]nn1,–,230,Active,> 100,> 100,> 100,13,IC50 [6]: > 100 µM
Cc1ccccc1-c1c[nH]nn1,–,39,Active,> 100,> 100,> 100,1.7,IC50 [6]: > 100 µM

SMILES,inhibition [1],IC50 [2] [µM],inhibition [3],CC50 (HepG2) [µM],IC50 [4] [µM],IC50 [5] [µM],IC50 [7] [µM],other results
N#Cc1cccc(-c2c[nH]nn2)c1,–,2.8,Active,> 100,> 100,> 100,0.029,IC50 [6]: 2.9 µM
c1ccc(Cn2nncc2-c2ccccc2)cc1,inactive,–,–,–,–,–,–,–
Cc1ccc(Cl)cc1-c1c[nH]nn1,–,4.3,Active,> 100,> 100,> 100,0.12,IC50 [6]: 14 µM
Oc1ccccc1-c1ccno1,inactive,–,–,–,–,–,–,–
Clc1cccc(-c2cnnn2-c2ccccc2)c1,inactive,–,–,–,–,–,–,–
c1cc(-c2cnn[nH]2)ccn1,–,85,–,–,–,–,–,pKa (physchem): 7.85
c1ccc(Cn2cc(-c3ccccc3)nn2)cc1,inactive,–,–,–,–,–,–,–
Clc1ccc(-c2c[nH]nn2)cc1,–,530,–,–,–,–,–,pKa (physchem): 8.46
Cc1ccc(N)cc1-c1c[nH]nn1,–,3200,–,–,–,–,–,–
CNc1ccccc1-c1c[nH]nn1,–,1800,–,–,–,–,–,–
Cc1[nH]nnc1-c1ccccc1,inactive,–,–,–,–,–,–,pKa (physchem): 9.11
Brc1ccccc1-c1cnn[nH]1,–,–,Active,> 100,–,–,–,–
Fc1ccc(-c2cnn[nH]2)cc1,–,–,Active,> 100,–,–,–,–
Nc1cccc(-c2c[nH]nn2)c1,–,1500,Active,> 100,> 100,> 100,4,IC50 [6]: > 100 µM
CCn1cc(-c2ccccc2)nn1,inactive,–,–,–,–,–,–,–
FC(F)(F)c1cccc(-c2c[nH]nn2)c1,–,6,Active,> 100,> 100,> 100,0.07,IC50 [6]: 9 µM
Cn1nncc1-c1cccc(Cl)c1,inactive,–,–,–,–,–,–,–
Cc1cccc(NC(=O)C(F)(F)F)c1-c1c[nH]nn1,–,3000,–,–,–,–,–,–
c1cc(-c2c[nH]cn2)ccn1,–,1800,–,–,–,–,–,–
